A selection: hits, their analogues and other compounds. The true share with any hit is near 1.3%.
NR2E3 ag-1: human photoreceptor-specific nuclear receptor agonism; AID 602229; CHO-S Gal4-NCOR/VP16-NR2E3 two-hybrid, luciferase; inhibition of corepressor binding, % at 3.98 µM; actives 0.35% (n = 360,000); Q9Y5X4;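 active = inhibition above the mean of all tested compounds plus 3 SD, cut at about 70% in these data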;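 also: 0% = DMSO with NR2E3 transfected cells and 100% = cells lacking NR2E3 construct; higher means lower luciferase signal from less NR2E3 corepressor binding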
NR2E3 ag-2: activates human photoreceptor nuclear receptor NR2E3. Q9Y5X4. GST-NR2E3/biotin-RetCOR TR-FRET, 1536-well. inhibition of corepressor binding, % at 4.78 µM. actives 0.12% (n = 320,000);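 active = percent inhibition above the cutoff of mean plus 3 SD of all tested compounds, set per screening campaign, cut at about 20% in these data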;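 also: 0% = DMSO wells and 100% = biotin wells as full block of FRET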
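Material: NR2E3–RetCOR corepressor complex / Incubation: Compound–protein incubation for 5 h at 4 °C / Dosing: compound at 4.8 µM, single dose / Detection: time-resolved FRET / Benchmarks: high control biotin, low control 0.6% DMSO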
PP5 primary: blocks human protein phosphatase 5 activity. P53041. purified PP5c, OMFP substrate fluorescence. inhibition, % at 6.7 µM. actives 0.18% (n = 320,000). AID 1987;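 active = inhibition above the campaign's mean inhibition across all tested compounds plus 3 SD, cut at about 9.5% in these data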;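 also: 0% = DMSO only and 100% = 100 µM cantharidin control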
PP1 counter: blocks human PP1-alpha phosphatase, a PP5 counter-screen. inhibition, % at 6.7 µM. AID 2235. P62136. actives 0.9% (n = 320,000). purified PP1alpha, OMFP fluorescence;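 active = inhibition above the mean inhibition of all tested compounds plus 3 SD, computed separately for each screening campaign, cut at about 15% in these data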
Target sequence (P62136 whole entry, looked up): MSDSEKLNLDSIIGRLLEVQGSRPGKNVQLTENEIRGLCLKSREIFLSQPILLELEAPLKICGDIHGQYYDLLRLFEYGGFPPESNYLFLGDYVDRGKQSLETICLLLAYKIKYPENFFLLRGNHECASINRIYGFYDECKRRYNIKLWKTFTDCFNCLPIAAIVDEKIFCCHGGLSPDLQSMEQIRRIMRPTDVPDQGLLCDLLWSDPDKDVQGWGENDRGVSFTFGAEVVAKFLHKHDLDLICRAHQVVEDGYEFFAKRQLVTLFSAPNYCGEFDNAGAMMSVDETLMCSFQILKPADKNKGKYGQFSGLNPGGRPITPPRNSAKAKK
PP1 confirm: confirmation of human PP1 phosphatase inhibitors; actives 52% (n = 1,900); inhibition, % at 6.7 µM; shares compounds with PP1 counter; purified PP1alpha, OMFP substrate fluorescence;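 active = mean PP1 inhibition above a set limit taken from the earlier primary screen, cut at about 15% in these data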
PP5 inh counter: PP5 phosphatase inhibition, counter-screen for PP1 inhibitors; purified PP5c, OMFP fluorescence; actives 4% (n = 1,900); shares compounds with PP1 counter; inhibition, % at 6.7 µM;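 active = mean PP5 inhibition over triplicate wells above about 9.5% taken from the earlier PP1 screen, limit read from the data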
* hit, by the source's call; nt = not tested or not shown.

SMILES	NR2E3 ag-1	NR2E3 ag-2	PP5 primary	PP1 counter	PP1 confirm	PP5 inh counter
COc1ccc(C(=O)N2CCN(c3ncnc4c(-c5ccccc5)nsc34)CC2)cc1	-2	nt	nt	nt	nt	nt
COc1ccccc1C(=O)NC(=O)COC(=O)CNC(=O)c1ccc(Cl)c([N+](=O)[O-])c1	1	-1	0	27*	-3	-3
CC(C)(C)NC(=O)N1CCN(c2nc(-c3ccccc3)ns2)CC1	-63	4	1	53*	0	-2
C=CCn1ccc(O)c(Cc2ccc(Cl)cc2)c1=O	-29	-4	0	-1	nt	nt
NC(=O)CC(NC(=O)Cc1ccc(Br)cc1)c1ccc(N2CCC(Cc3ccccc3)CC2)c([N+](=O)[O-])c1 (centres undefined)	4	-2	0	23*	10	-6
CC(=O)Nc1ccc(S(=O)(=O)Nc2nc3cc4c(cc3nc2Cl)OCCO4)cc1	-23	19	-3	0	nt	nt
O=C(Nc1cccnc1)c1ccc(Cl)c(S(=O)(=O)N2CCCC2)c1	-29	2	2	38*	-4	-8
O=C(/C=C/c1ccc(Cl)cc1)NC(=S)Nc1ccc(NC(=O)c2ccco2)cc1	-10	2	-1	21*	24*	0
Oc1ccc(N2CCN(Cc3cc4c(cc3Br)OCCO4)CC2)cc1	2	0	1	0	nt	nt
COC(=O)c1sc(N2C(=O)C(O)=C(C(=O)c3ccc(C)o3)C2c2ccc([N+](=O)[O-])cc2)nc1C (centres undefined)	-23	7	1	43*	29*	-1
NC(=O)[C@H](Cc1cc2ccccc2s1)NC(=O)[C@@H]1CC2(CC(c3cccc(NC(=O)[C@@H]4CCC(=O)N4)c3)=NO2)CN1C(=O)/C=C/c1c(F)cccc1Cl (some centres undefined)	-10	2	5	30*	20*	6
CCCCC(=O)NC(c1ccc(N(CC)CC)cc1)c1ccc2cccnc2c1O (centres undefined)	-24	1	4	35*	24*	-5
CCOC(=O)c1[nH]nc(C(=O)c2ccc(Br)cc2)c1O	-36	1	0	31*	30*	-3
C[C@]12C=CC(=O)C=C1CC[C@@H]1C2=CC[C@]2(C)[C@@H](C(=O)CN3CCN(c4cc(N5CCCC5)nc(N5CCCC5)n4)CC3)CC[C@@H]12	-33	3	13*	26*	50*	25*
CC(=O)C1=CCC(c2ccc(C)o2)N(S(=O)(=O)c2ccc(C)cc2)C1 (centres undefined)	-12	nt	nt	nt	nt	nt
O=C(O)CN1C(=O)/C(=C\c2ccccc2OCc2ccccc2)SC1=S	10	nt	nt	nt	nt	nt
CCn1cc(C(=O)O)c(=O)c2cc(F)c(N3CCN(C(=S)Nc4ccccc4OC)CC3)cc21	-12	0	2	25*	15	-4
Cc1ccc(/C=C2\SC(=S)N(CCC(=O)NNC(=O)c3ccccc3O)C2=O)cc1	-16	3	3	-2	nt	nt
CCc1nc2ccc(C(=O)Nc3cc(-c4ccccc4)ccc3OC)cn2c1N(C)Cc1nccs1	10	nt	nt	nt	nt	nt
Cc1ccccc1NC(=O)CN1C(=O)N/C(=C\c2ccccc2OCc2ccc(C(=O)O)cc2)C1=O	-30	-3	3	18*	16*	-7
NC(=O)CC(NC(=O)c1ccccc1)c1ccc(N2CCCCCCC2)c([N+](=O)[O-])c1 (centres undefined)	22	2	3	-5	nt	nt
O=C(Nc1nc(-c2ccccn2)cs1)c1ccc(Cl)s1	11	2	6	31*	29*	4
CCOC(=O)c1sc(-c2ccc(Cl)cc2Cl)nc1O	-1	2	-2	21*	21*	-4
COc1ccccc1CNc1nc(NCc2ccc(C(C)C)cc2)c2sccc2n1	19	nt	nt	nt	nt	nt
COc1cccc(-n2nnnc2SCC(=O)Nc2nc3c(s2)CCCC3)c1	10	0	-1	1	nt	nt
SMILES	NR2E3 ag-1	NR2E3 ag-2	PP5 primary	PP1 counter	PP1 confirm	PP5 inh counter
COc1cc([N+](=O)[O-])cc(/C=N/NC(=O)CSc2ccccn2)c1O	-10	-1	0	21*	24*	-6
Oc1c(C(Nc2nc3ccccc3s2)c2ccco2)ccc2cccnc12 (centres undefined)	6	7	3	29*	19*	-5
Cc1onc(-c2c(F)cccc2Cl)c1C(=O)Nc1nccs1	-13	0	0	-1	nt	nt
CCOc1ccc(CCNC(=O)c2ccc3c(c2)NC(=O)C2CCCN32)cc1OCC (centres undefined)	nt	3	1	1	nt	nt
COc1ccc(C2/C(=C(\O)c3ccc4c(c3)OCCO4)C(=O)C(=O)N2c2nc(C)c(C(C)=O)s2)cc1 (centres undefined)	-2	0	2	19*	11	-6
O=C1Nc2cc(C(=O)N3CCN(c4ccccc4F)CC3)ccc2NC1CSCc1ccccc1F (centres undefined)	nt	-2	1	19*	33*	1
Cc1c(O)nc(SCC(=O)Nc2ccc3c4c(cccc24)CC3)n(-c2ccc(F)cc2)c1=O	-25	3	1	1	nt	nt
O=C(N/N=C/c1cccc([N+](=O)[O-])c1)c1cc(-c2ccc3c(c2)OCO3)n[nH]1	-1	5	0	20*	25*	-3
O=C(c1ccccc1)C1C(c2ccccc2)C1[N+](=O)[O-] (centres undefined)	-1	2	-2	1	nt	nt
COc1c(Br)cc(Br)cc1/C=N/NC(=O)c1cccnc1	5	nt	nt	nt	nt	nt
COc1ccc(C2=NN(C(=O)c3cccs3)C(c3ccccc3O)C2)cc1 (centres undefined)	-15	2	2	27*	19*	-5
COc1cc(CN2CCCN(C)CC2)cc([N+](=O)[O-])c1O	5	0	5	6	nt	nt
CN(C)CCNC(=O)C(=O)Nc1cc2c3c(c1)CCC(=O)N3CCC2	6	1	1	5	nt	nt
O=C(NCc1ccccc1)c1ccc2nc(-c3ccco3)c(-c3ccco3)nc2c1	-16	6	2	28*	8	7
Cc1c(Cl)cccc1NC(=S)NCCC(c1ccccc1)c1ccccc1	8	-4	1	6	nt	nt
CCOC(=O)c1sc(N2C(=O)C(O)=C(C(=O)c3ccc(C)o3)C2c2ccc(OC)c(OC)c2)nc1C (centres undefined)	-24	4	2	37*	35*	5
COc1ccccc1CNc1nc(NC(C)C)nc2ccsc12	0	nt	nt	nt	nt	nt
COc1ccc(OC(=O)COc2ccccc2C)cc1	19	0	-2	-3	nt	nt
Cc1nn(Cc2c(Cl)cccc2Cl)c(C)c1NC(=O)c1sc2ccccc2c1Cl	-8	0	2	6	nt	nt
CCCCC(=O)Nc1ccnc(-c2cccnc2)n1	-11	2	1	2	nt	nt
COc1cccc2[nH]c3ccccc3c(=O)c12	-33	1	1	-3	nt	nt
CCN(CC)CCOC(=O)c1ccc(N/C=C(/C#N)c2nc(-c3ccc4c(c3)OCO4)cs2)cc1	11	-3	0	65*	39*	0
